{"data": "Results gathered from unrelated publications", "Oprk1": "Kappa-type opioid receptor (Oprk1, Rattus norvegicus, UniProt P34975)", "CTSS": "Cathepsin S (CTSS, Homo sapiens, UniProt P25774)", "MAOA": "Amine oxidase [flavin-containing] A (MAOA, Homo sapiens, UniProt P21397)", "ADRA1A": "Alpha-1A adrenergic receptor (ADRA1A, Homo sapiens, UniProt P35348)", "note": "Protocols differ between the studies behind these lines."}
{"Structure (SMILES)": "C#Cc1n[nH]c2c(-c3cn([C@@H](C)c4ccccn4)c(=O)[nH]c3=O)cc(F)cc12", "target": "Focal adhesion kinase 1 (PTK2, Homo sapiens, UniProt Q05397)", "assay": "enzyme activity, inhibitor", "conditions": "0.1 µM", "inhibition": "4.5%"}
{"Structure (SMILES)": "O=C(Nc1cccnn1)N1CCN([C@@H]2CCOc3cc(C(F)(F)F)ccc32)CC1", "target": "Oprk1", "assay": "cell-free assay", "conditions": "20 µM", "inhibition": "21%"}
{"Structure (SMILES)": "N=C(N)c1ccc2cc(OC(=O)c3ccc(N=C(N)N)cc3)ccc2c1", "target": "Dipeptidyl peptidase 3 (DPP3, Homo sapiens, UniProt Q9NY33)", "assay": "enzyme activity, inhibitor", "conditions": "10 µM", "inhibition": "3%"}
{"Structure (SMILES)": "COc1cc(Nc2ncc(F)c(Nc3ccc4c(n3)NC(=O)C(C)(C)O4)n2)cc(OC)c1OC", "target": "Homeodomain-interacting protein kinase 3 (HIPK3, Homo sapiens, UniProt Q9H422)", "assay": "binding, competition with immobilised ligand", "conditions": "10 µM", "inhibition": "64%"}
{"Structure (SMILES)": "CC(C)C[C@H](NC(=O)[C@H]1O[C@@H]1C(=O)O)C(=O)NCCCCN=C(N)N", "target": "CTSS", "assay": "enzyme activity, inhibitor", "conditions": "5 nM", "inhibition": "18%"}
{"Structure (SMILES)": "O=C(O)C(=O)Nc1sc2c(c1C(=O)O)CCNC2", "target": "Tyrosine-protein phosphatase non-receptor type 1 (PTPN1, Homo sapiens, UniProt P18031)", "assay": "enzyme activity, inhibitor", "conditions": "30 µM", "inhibition": "~50%"}
{"Structure (SMILES)": "O=c1ccoc2ccc(OCCCCN3CCCCC3)cc12", "target": "MAOA", "assay": "enzyme activity, inhibitor, fluorescence", "conditions": "10 µM", "inhibition": "16%"}
{"Structure (SMILES)": "Clc1ccc2c(C3CCN(CCc4c[nH]c5ccccc45)CC3)c[nH]c2c1", "target": "ADRA1A", "assay": "ligand displacement, radioligand", "conditions": "10 µM", "inhibition": "108%"}
{"Structure (SMILES)": "Cn1cc(-c2cccc(N3CCc4c(sc5c4CC(C)(C)C5)C3=O)c2CO)cc(Nc2ccncn2)c1=O", "target": "Cyclin-dependent kinase 5, with p25 (CDK5, Homo sapiens, UniProt Q00535)", "assay": "enzyme activity, inhibitor", "conditions": "1 µM", "inhibition": "2%"}
{"Structure (SMILES)": "COCc1c(-c2cc3cc(C)cc(OC)c3s2)c2c(N)ncnn2c1CN1CCNC(=O)C1", "target": "Thromboxane-A synthase (TBXAS1, Homo sapiens, UniProt P24557)", "assay": "enzyme activity, inhibitor", "conditions": "10 µM", "inhibition": "86%"}
{"Structure (SMILES)": "CN(C)C(=O)COC(=O)Cc1ccc(OC(=O)c2ccc(NC(=N)N)cc2)cc1", "target": "CTSS", "assay": "enzyme activity, inhibitor", "conditions": "10 µM", "inhibition": "3%"}
{"Structure (SMILES)": "C[C@H](C(=O)N[C@H]1COc2ccccc2[C@@H]1S(C)(=O)=O)c1ccc(F)cc1", "target": "MAOA", "assay": "cell-free assay, inhibitor", "conditions": "10 µM", "inhibition": "-2%"}
{"Structure (SMILES)": "CCN(CC)CCCC[C@H](NC(=O)[C@H](CC(C)C)NC(=O)[C@H](C)NC(=O)[C@H](Cc1ccccc1)NC(=O)c1ccc(C(C)(C)C)cc1)C(=O)N[C@@H](CO)C(=O)OC", "target": "Oprk1", "assay": "ligand displacement, radioligand", "conditions": "10 µM", "inhibition": "91%"}
{"Structure (SMILES)": "O=C(NC[C@H](O)CO)[C@@H]1C[C@H](c2ccccc2)CCN1 (mixture of isomers)", "target": "ADRA1A", "assay": "ligand displacement, radioligand", "conditions": "10 µM", "inhibition": "-16.2%"}
{"Structure (SMILES)": "CCOC(=O)c1ccc(OC(=O)CCCCCNC(=N)N)cc1", "target": "CTSS", "assay": "enzyme activity, inhibitor", "conditions": "10 µM", "inhibition": "4%"}
{"Structure (SMILES)": "CN1CCN(CCCCOc2ccc3occc(=O)c3c2)CC1", "target": "MAOA", "assay": "enzyme activity, inhibitor, fluorescence", "conditions": "10 µM", "inhibition": "5%"}
